≈ marks a conversion by molar mass, not a printed value.
Legend:
[1] = system: Mycobacterium tuberculosis; experiment: Antitubercular activity against Mycobacterium tuberculosis H37Rv ATCC 27294 after 28 days by agar dilution method; assay type: functional; conditions: H37Rv ATCC 27294, 672 h
Summary of the method: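 Twofold serial dilutions incorporated into Middlebrook 7H11 agar with OADC, final 25–0.78 μg/mL. Inoculum from fresh 7H11/OADC slants, 1 mg/mL wet weight in 0.05% Tween 80 saline diluted 10⁻² (~10⁷ cfu/mL); 5 μL spotted per tube.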

HeLa = experiment: Cytotoxicity against human HeLa cells after 48 hrs after MTT assay; assay type: cell-based
Summary of the method: (§1)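 Cells grown in DMEM with 10% FBS, 37 °C, 5% CO₂. Seeded in 96-well plates and preincubated 24 h before compound, tested at 1, 10, 100, 1000 μM in triplicate wells, 48 h continuous exposure. MTT (10 μL of 5%) added for 60 min, stain eluted with DMSO, absorbance read at 560 nm. IC50 from dose–response curves versus control; mean ± SD of three experiments.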

A549 = experiment: Cytotoxicity against human A549 cells after 48 hrs after MTT assay; assay type: cell-based; conditions: A549, 48 h; summary of the method: as §1
DU-145 = experiment: Cytotoxicity against human DU145 cells after 48 hrs after MTT assay; assay type: cell-based; conditions: DU-145, 48 h
Summary of the method: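 Cells kept in MEM with nonessential amino acids, 1 mM sodium pyruvate, bovine insulin, 10% FBS. Seeded in 96-well plates and preincubated 24 h, then exposed 48 h to 1, 10, 100, 1000 μM in triplicate wells. MTT (10 μL of 5%) for 60 min, DMSO elution, absorbance read at 560 nm. IC50 versus control absorbance; mean ± SD of three experiments.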

SK-N-SH = experiment: Cytotoxicity against human SK-N-SH cells after 48 hrs after MTT assay; assay type: cell-based; summary of the method: as §1
[2] = system: Mycobacterium tuberculosis; experiment: Ratio of pyrazinamide MIC to compound MIC against Mycobacterium tuberculosis H37Rv ATCC 27294; assay type: functional
[3] = system: Mycobacterium tuberculosis; experiment: Ratio of ethambutol MIC to compound MIC against Mycobacterium tuberculosis H37Rv ATCC 27294; assay type: functional
[4] = Selectivity index ratio of IC50 for human HeLa cells to MIC for Mycobacterium tuberculosis H37Rv ATCC 27294; assay type: functional
[5] = Selectivity index ratio of IC50 for human A549 cells to MIC for Mycobacterium tuberculosis H37Rv ATCC 27294; assay type: functional
[6] = Selectivity index ratio of IC50 for human DU145 cells to MIC for Mycobacterium tuberculosis H37Rv ATCC 27294; assay type: functional, DU-145
[7] = Selectivity index ratio of IC50 for human SK-N-SH cells to MIC for Mycobacterium tuberculosis H37Rv ATCC 27294; assay type: functional

| Compound | MIC [1] [µM] | IC50 (HeLa) [µM] | IC50 (A549) [µM] | IC50 (DU-145) [µM] | IC50 (SK-N-SH) [µM] | other results |
| --- | --- | --- | --- | --- | --- | --- |
| CCCc1cn(C(C)c2ccc3oc4ccccc4c3c2)nn1 (stereo unspecified) | 41 (≈ 12.5 µg/mL) | – | – | – | – | – |
| NC(=O)c1cnccn1 [PYRAZINAMIDE] | 50.1 (≈ 6.17 µg/mL) | – | – | – | – | – |
| NNC(=O)c1ccncc1 [ISONIAZID] | 0.37 (≈ 0.0507 µg/mL) | – | – | – | – | – |
| CCCc1cn(C(C)c2ccc3c(c2)c2ccccc2n3C)nn1 (stereo unspecified) | 78 (≈ 24.8 µg/mL) | – | – | – | – | – |
| CC(c1ccc2oc3ccccc3c2c1)n1cc(COCc2ccccc2)nn1 (stereo unspecified) | 65.2 (≈ 25 µg/mL) | – | – | – | – | – |
| CC(c1ccc2oc3ccccc3c2c1)n1cc(-c2ccc(C(C)(C)C)cc2)nn1 (stereo unspecified) | 15.8 (≈ 6.25 µg/mL) | – | – | – | – | – |
| CCCc1cn(C(C)c2ccc3sc4ccccc4c3c2)nn1 (stereo unspecified) | 9.75 (≈ 3.13 µg/mL) | 87 | 68 | 96 | 93 | – |
| CC[C@@H](CO)NCCN[C@@H](CC)CO [ETHAMBUTOL] | 7.6 (≈ 1.55 µg/mL) | – | – | – | – | – |
| CC(c1ccc2sc3ccccc3c2c1)n1cc(-c2ccc(Cl)cc2Cl)nn1 (stereo unspecified) | 3.68 (≈ 1.56 µg/mL) | 162 | 400 | 150 | 477 | – |
| CC(c1ccc2sc3ccccc3c2c1)n1cc(-c2ccc([N+](=O)[O-])cc2)nn1 (stereo unspecified) | 3.9 (≈ 1.56 µg/mL) | 210 | 852 | 138 | 30 | – |
| CC(c1ccc2c(c1)c1ccccc1n2C)n1cc(-c2ccccc2)nn1 (stereo unspecified) | 71 (≈ 25 µg/mL) | – | – | – | – | – |
| CC(c1ccc2sc3ccccc3c2c1)n1cc(-c2ccc(Br)cc2F)nn1 (stereo unspecified) | 3.45 (≈ 1.56 µg/mL) | 457 | 219 | 222 | 76 | – |
| CC(c1ccc2oc3ccccc3c2c1)n1cc(CO)nn1 (stereo unspecified) | 85.3 (≈ 25 µg/mL) | – | – | – | – | – |
| CCCCCCc1cn(C(C)c2ccc3c(c2)c2ccccc2n3C)nn1 (stereo unspecified) | 70 (≈ 25.2 µg/mL) | – | – | – | – | – |
| CC(c1ccc2sc3ccccc3c2c1)n1cc(-c2cc(F)cc(F)c2Cl)nn1 (stereo unspecified) | 12.5 (≈ 5.32 µg/mL) | 116 | 507 | 120 | 46 | – |
| CC(c1ccc2sc3ccccc3c2c1)n1cc(-c2ccccc2[N+](=O)[O-])nn1 (stereo unspecified) | 3.9 (≈ 1.56 µg/mL) | 136 | 190 | 126 | 386 | – |
| CC(c1ccc2c(c1)c1ccccc1n2C)n1cc(-c2ccccc2[N+](=O)[O-])nn1 (stereo unspecified) | 31.5 (≈ 12.5 µg/mL) | – | – | – | – | – |
| CC(c1ccc2sc3ccccc3c2c1)n1cc(CCc2ccccc2)nn1 (stereo unspecified) | 8.17 (≈ 3.13 µg/mL) | 79 | 78 | 100 | – | – |
| CCCCCCc1cn(C(C)c2ccc3sc4ccccc4c3c2)nn1 (stereo unspecified) | 4.3 (≈ 1.56 µg/mL) | – | – | – | – | – |
| CC(c1ccc2oc3ccccc3c2c1)n1cc(-c2ccccc2[N+](=O)[O-])nn1 (stereo unspecified) | 16.3 (≈ 6.27 µg/mL) | – | – | – | – | – |

| Compound | MIC [1] [µM] | IC50 (HeLa) [µM] | IC50 (A549) [µM] | IC50 (DU-145) [µM] | IC50 (SK-N-SH) [µM] | other results |
| --- | --- | --- | --- | --- | --- | --- |
| CCCCCCc1cn(C(C)c2ccc3oc4ccccc4c3c2)nn1 (stereo unspecified) | 18 (≈ 6.25 µg/mL) | – | – | – | – | – |
| CCCCc1cn(C(C)c2ccc3oc4ccccc4c3c2)nn1 (stereo unspecified) | 39.2 (≈ 12.5 µg/mL) | – | – | – | – | – |
| CC(c1ccc2sc3ccccc3c2c1)n1cc(COCc2ccccc2)nn1 (stereo unspecified) | 7.84 (≈ 3.13 µg/mL) | 438 | 189 | 225 | 103 | – |
| CC(c1ccc2sc3ccccc3c2c1)n1cc(-c2ccc(F)cc2Cl)nn1 (stereo unspecified) | 1.91 (≈ 0.779 µg/mL) | 155 | 249 | 147 | 342 | Ratio [2]: 26; Ratio [3]: 4; Ratio [4]: 55; Ratio [5]: 55; Ratio [6]: 55; Ratio [7]: 55 |
| CC(c1ccc2sc3ccccc3c2c1)n1cc(-c2ccc(C(C)(C)C)cc2)nn1 (stereo unspecified) | 1.89 (≈ 0.778 µg/mL) | 191 | 482 | 105 | 260 | Ratio [2]: 26; Ratio [3]: 4; Ratio [4]: 55; Ratio [5]: 55; Ratio [6]: 55; Ratio [7]: 55 |
| CC(c1ccc2sc3ccccc3c2c1)n1cc(-c2ccsc2)nn1 (stereo unspecified) | 34.6 (≈ 12.5 µg/mL) | – | – | – | – | – |
| CC(c1ccc2c(c1)c1ccccc1n2C)n1cc(COCc2ccccc2)nn1 (stereo unspecified) | 63.1 (≈ 25 µg/mL) | – | – | – | – | – |
| CC(c1ccc2sc3ccccc3c2c1)n1cc(-c2cc(F)ccc2F)nn1 (stereo unspecified) | 3.98 (≈ 1.56 µg/mL) | 96 | 272 | 767 | 21 | – |
| CC(c1ccc2sc3ccccc3c2c1)n1cc(-c2ccc(-c3ccccc3)cc2)nn1 (stereo unspecified) | 14.5 (≈ 6.26 µg/mL) | – | – | – | – | – |
| CC(c1ccc2c(c1)c1ccccc1n2C)n1cc(-c2ccc(C(C)(C)C)cc2)nn1 (stereo unspecified) | 30.6 (≈ 12.5 µg/mL) | – | – | – | – | – |
| CCCCc1cn(C(C)c2ccc3c(c2)c2ccccc2n3C)nn1 (stereo unspecified) | 75.3 (≈ 25 µg/mL) | – | – | – | – | – |
| CC(c1ccc2sc3ccccc3c2c1)n1cc(-c2cc3ccccc3c3ccccc23)nn1 (stereo unspecified) | 54.9 (≈ 25 µg/mL) | – | – | – | – | – |
| CC(c1ccc2sc3ccccc3c2c1)n1cc(-c2ccccc2)nn1 (stereo unspecified) | 4.4 (≈ 1.56 µg/mL) | 329 | 444 | 90 | 291 | – |
| CCCCc1cn(C(C)c2ccc3sc4ccccc4c3c2)nn1 (stereo unspecified) | 4.66 (≈ 1.56 µg/mL) | 62 | 80 | 107 | 101 | – |
| Cc1ccc(-c2cn(C(C)c3ccc4sc5ccccc5c4c3)nn2)cc1 (stereo unspecified) | 8.48 (≈ 3.13 µg/mL) | 164 | 108 | 174 | 32 | – |
| COc1ccc2cc(-c3cn(C(C)c4ccc5sc6ccccc6c5c4)nn3)ccc2c1 (stereo unspecified) | 28.7 (≈ 12.5 µg/mL) | – | – | – | – | – |
| CC(c1ccc2oc3ccccc3c2c1)n1cc(-c2ccccc2)nn1 (stereo unspecified) | 18.4 (≈ 6.24 µg/mL) | – | – | – | – | – |
| CC(c1ccc2sc3ccccc3c2c1)n1cc(CO)nn1 (stereo unspecified) | 20.2 (≈ 6.25 µg/mL) | – | – | – | – | – |
| CC(c1ccc2c(c1)c1ccccc1n2C)n1cc(CO)nn1 (stereo unspecified) | 81.7 (≈ 25 µg/mL) | – | – | – | – | – |

Reference: ChEMBL document CHEMBL2046404, “Design, synthesis, and structure-activity correlations of novel dibenzo[b,d]furan, dibenzo[b,d]thiophene, and N-methylcarbazole clubbed 1,2,3-triazoles as potent inhibitors of Mycobacterium tuberculosis” (J Med Chem, 2012)
